Measured values published in ChEMBL document CHEMBL4513216, “Probing the Open Global Health Chemical Diversity Library for Multistage-Active Starting Points for Next-Generation Antimalarials” (ACS Infect Dis, 2020).

Experiment: Toxicity liver stage against HepG2, at 10uM
Assay type: cell-based
Design: test concentration 10 uM, cell line HepG2-A16-CD81EGFP
Details: human, HepG2-A16-CD81EGFP cells; read-out: INHIBITION
Procedure, shortened: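 Uninfected HepG2-A16-CD81EGFP cells, 3 × 10^3 per well, 1536-well, plated on prespotted compound at 10 μM final, parasite-free screening media added to match infected plates; puromycin 10 μM positive, DMSO 0.5% negative; run in parallel with 48 h PbLuc assay at 37 °C, 5% CO2; viability by CellTiter-Glo luminescence, normalized to controls.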

SMILES | cytotoxicity at 10 µM [%]
CCCn1c(C)c(CC(=O)NCCNC(C)=O)c2c1CC(C)(C)CC2=O | 6.2
O=c1n(CCNCc2cccc3ccccc23)nc2ccccn12 | 0.551
CC(Cn1cccn1)NC(=O)N(C)Cc1cnn(C)c1 (stereo not given) | -5.17
COc1ccc(C(C)NCc2ccsc2)cc1Cn1cccn1 (stereo not given) | 7.86
Cn1cnc2cc(CCC(=O)Nc3nc[nH]n3)ccc21 | 4.44
CCN(Cc1cccc2c1OCO2)C(=O)NCc1ccccn1 | 1.48
CCC(CNc1ncnc2oc(C)nc12)Cc1ccccc1 (stereo not given) | 1.23
CS(=O)(=O)NCC1CCCN(C(=O)c2cccc(F)c2)C1 (stereo not given) | -6.93
O=C(CC(F)(F)F)N1CCc2[nH]nc(-c3ccc4c(c3)OCO4)c2C1 | -149
c1cc(CNCc2ccnc(N3CCCC3)c2)c2c(c1)OCCCO2 | 26.6
O=C1CCC2(CCN(Cc3ccc(F)cc3)CC2)N1Cc1ccccc1 | -1.63
CN(CCCNC(=O)NCc1ccncc1)CC(F)(F)F | 1.85
CC(C(=O)Nc1ccc(N2CCCC2)nc1)n1cncn1 (stereo not given) | -6.19
O=C1CC[C@H]2CN(Cc3cccc(F)c3)CC[C@H]2N1CCc1c[nH]cn1 | -1.04
Cc1csc(C2CCCN(C(=O)Cn3ccccc3=O)C2)n1 (stereo not given) | -5.68
COc1cc(C)ccc1OCCC(=O)N1CCC(N2CC=CC2)C1 (stereo not given) | 6.99
CC(C)(O)CCc1ccc(C(=O)N2CCN(CC(F)(F)F)CC2)cc1 | 6.16
Cc1nc(CC2CCN(Cc3ccc(CCC(C)(C)O)cc3)CC2)no1 | -0.94
CC(CC(=O)Nc1ncn(CC(=O)NCc2ccccc2)n1)C1CC1 (stereo not given) | 7.12
CC(Cn1cc(Br)cn1)C(=O)Nc1ccncc1 (stereo not given) | -2.82
CN1CCCN(C[C@@H]2CN(c3nc(C(N)=O)cs3)C[C@@H]2CO)CC1 | 2.67
CN1CCN(Cc2cccc(C#N)c2)Cc2cccnc21 | -83.2
CCN(C(=O)CN1CCCC1c1cc(C)no1)c1ccccc1C (stereo not given) | -0.264
Cn1nc(C2CNCCO2)cc1CCOc1cccc(C(F)(F)F)c1 (stereo not given) | -1.02
O=C(COc1ccc(F)cc1)N1CCO[C@H]2[C@@H](OCC3CC3)CC[C@@H]21 | -101
CCN(CC)CCn1cnc(-c2ccccc2)c1-c1cnn(CC)c1 | 3.37
O=C(NCCCOc1cccnc1)c1cn(CCc2ccccc2)nn1 | -0.977

SMILES | cytotoxicity at 10 µM [%]
Cc1nn(C)c2nc(N3CCC(C(O)Cc4ccccc4)CC3)sc12 (stereo not given) | 28.2
CCn1ccnc1C1CCCN(c2nccc3ccccc23)C1 (stereo not given) | -2.74
Cn1cc(CCNCc2cc(Br)c3c(c2)OCO3)cn1 | -18
O=C(N1CCCC1)N1CCN(c2ccc(Cl)nn2)C(=O)C1 | 7.33
Cc1scc(C(=O)N2CCC3(CCCN(C)C3=O)C2)c1-c1ccccc1 (stereo not given) | -6.05
Cc1noc(C)c1CN1CCO[C@H]2CN(Cc3cnn(C)c3)C[C@H]21 | -0.292
COc1cccc(CCNC(=O)c2ccc(=O)n(C)c2)c1 | -9.08
CC1=Nc2c(c(=O)[nH]n2C(C)C)C(c2ccc(F)c(F)c2)S1 (stereo not given) | -5
Cc1nc(NC(=O)NC2CC(=O)N(C)C2)nn1C(C)C (stereo not given) | -8.15
Cc1nc2c(cc1C(=O)O)CCN(CC1CC1)CC2 | -154
O=C(C1CCOC1)N1CCN(CC2CC2)c2ccccc21 (stereo not given) | 8.93
Cc1ccc(N2CC[C@H]3OCC[C@@]3(C(=O)N(C)C)C2)nn1 | 1.11
Cn1c(CN2CCC(N3CCNC3=O)CC2)cc(=O)n(C)c1=O | -2.03
O=C(c1ccc2c(c1)COC2)N1CCCN(Cc2cscn2)CC1 | 0.0102
O=C(c1ccnnc1)N1CC[C@H]2[C@H]1CCN2S(=O)(=O)C1CC1 | -143
CN(C)C(=O)[C@H]1CC[C@@H]2[C@@H](CCN2C(=O)N(C)C)O1 | 20.3
Cn1nc2c(cc1=O)CN(Cc1nnc(-c3ccco3)o1)CC2 | -4.64
CCn1nccc1C(=O)NC(Cn1cccn1)C(C)(C)C (stereo not given) | -9.24
Cc1nc(CO[C@@H]2CN(Cc3nccs3)[C@@H]3COC[C@@H]32)cs1 | -3.03
Cc1cccc(CN2CC[C@H]3OCC[C@@]3(C(=O)N3CCCO3)C2)n1 | 0.886
CC(C)C1CN(C(=O)c2csc(CN(C)C)n2)CCC(=O)N1CC1CC1 (stereo not given) | -1.74
O=C(c1ccc2cccc(F)c2n1)N1CCN(CCn2cncn2)CC1 | 7.02
CC(=O)NCCNc1nc(-c2ccccn2)nc2c1c(C)nn2C | 2.72
O=S(=O)(c1cccs1)N1CCCC(c2nccs2)C1 (stereo not given) | -15
O=C1CCCN1Cc1ccc(C(=O)N2CCCC2c2cccs2)cc1 (stereo not given) | 3.78
O=C(CCS(=O)(=O)c1ccccc1)NC1CCOC2(CCOCC2)C1 (stereo not given) | 7.56
CCc1nnsc1C(=O)N1CCCC(n2ccnc2C(C)C)C1 (stereo not given) | -16

SMILES | cytotoxicity at 10 µM [%]
Cc1ccc(CNC(=O)NC2CCCN(c3ncccn3)C2)n1C (stereo not given) | 5.23
CCc1nnc(CN(C)c2nccc(CCC(F)(F)F)n2)o1 | 7.4
O=C(CCCNC(=O)c1cnccn1)Nc1ncc[nH]1 | -41.9
O=C(O)c1ccccc1-c1ccc(CN2CCC(CO)C2)cn1 (stereo not given) | -1.79
C1CC(c2noc(C3CC3)n2)CN(Cc2noc(C3CC3)n2)C1 (stereo not given) | -5.16
COC[C@H]1CNC(=O)[C@@H]2CCN(Cc3cccc(C)n3)CC[C@H]12 | 16.7
CN1CCN(Cc2ccc(Cl)cc2)CC1C(=O)O (stereo not given) | -2.31
Cc1ncc(CN2CCc3nc4cc(C(C)(C)C)nn4c(O)c3C2)n1C | 8.62
Cc1nc(C(C)NC(=O)c2cn(Cc3ccc(Cl)cc3)nn2)n[nH]1 (stereo not given) | 10.2
CCCn1cc(C(=O)NC2CCN(CC(=O)NC3CC3)CC2)c(C)n1 | 2.29
NC(=O)c1cnc2n1CCN(C(=O)c1ccc(-c3cc[nH]n3)cc1)C2 | -2.79
N#Cc1ccc(N2CCCN(C(=O)CC3CCCO3)CC2)cc1 (stereo not given) | -4.69
Cc1noc(C)c1CN1C[C@@H]2COC[C@@H](C(=O)N3CCCCO3)[C@@H]2C1 | -71.7
Cc1nc2ncccn2c1C(=O)N1CCc2[nH]cnc2C1 | 7.94
CNS(=O)(=O)c1cccc(C(C)NCc2ccc(F)cc2F)c1 (stereo not given) | 12.8
CC(C)OCCC(=O)N(C)c1ccc(F)c(Cl)c1 | -4.62
COc1ccccc1NCC(=O)NCc1scnc1C | 5.48
COCC(O)CNC(=O)Nc1c(F)cc(F)cc1-c1ccccc1 (stereo not given) | -4.17
O=C1NCC2(CCC(C(=O)N3CCCC(O)C3)CC2)Oc2ccccc21 (stereo not given) | -24.1
N#Cc1nc(COc2ccc3c(c2)OCO3)oc1NC1CC1 | -43
COc1cccc2c1N(Cc1nc(C3CC3)no1)CCC2 | 11.2
CC(=O)N1CCc2c(nc(N(C)C)nc2NCCCn2ccnc2C)C1 | -7.42
CC(CNC(=O)c1cccnc1)Oc1ccc(F)cc1 (stereo not given) | -6.98
O=C(C[C@@H]1COC[C@H]2CN(C3CCCC3)C[C@@H]12)N1CCCCO1 | 7.92
COC(=O)c1ccc(Cn2cccc(C(F)(F)F)c2=O)c(OC)c1 | 8.55
CC(C)c1ccc(CN2C(=O)C3(CCNCC3)Nc3ccccc32)cc1 | -9.81
